Source: PMC6660416 (Cell, 2019)

Columns and labels:
[1] = target: 5-HT2A-Gαq (Homo sapiens, UniProt P28223+P50148); experiment: Saturation radioligand binding assay with [3H]LSD
[2] = tested on: MRGPRX2; experiment: Transcription factor reporter primary screen; type: cell-based; conditions: MRGPRX2 activated by (+)-morphine, 4 hrs post-ligand addition
[3] = tested on: 5-HT2A-RLuc; experiment: BRET association assay, 5-HT2A-RLuc and mVenus-nanobody; type: cell-based; conditions: 5-HT at 1μM or above
[4] = tested on: R7 tTA; experiment: tTA reporter assay; type: cell-based; conditions: increasing concentrations of DOX
Outline: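 Six hours after transfection, cells were washed and dissociated with versene. They were resuspended in DMEM + 1% dialyzed FBS and plated on poly-L-lysine 384-well plates at 10,000 cells/well. Doxycycline HCl, prepared in plating media at 2x, was added for 20–22 hr overnight. Media was then removed and 1:20-diluted Bright-Glo luciferase reagent was added for luminescence read-out.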

[3H]CN1C[C@H](C(=O)N(CC)CC)C=C2c3cccc4[nH]cc(c34)C[C@H]21 [[^3H]LSD, [N-Methyl-^3H]-Lysergic Acid Diethylamide]
BMax ([1]; 5HT2A-Gaq membrane + 5uM VGS-Nb2): 1993 fmol/mg | BMax ([1]; 5HT2A-Gaq membrane, vehicle): 1333 fmol/mg

CN1CC[C@@]23c4c5ccc(O)c4O[C@@H]2[C@H](O)C=C[C@@H]3[C@@H]1C5 [(+)-morphine]
SRE minimal promoter luciferase response [2]: 5 fold | SRF minimal promoter luciferase response [2]: 5 fold

NCCc1c[nH]c2ccc(O)cc12 [5-HT, serotonin]
effect of agonist on VGS-Nb2 association to 5-HT2A [3]: no effect

C[C@H]1c2cccc(O)c2C(=O)C2=C(O)[C@]3(O)C(=O)C(C(N)=O)=C(O)[C@@H](N(C)C)[C@@H]3[C@@H](O)[C@@H]21 [DOX, doxycycline]
sensitivity of R7 consensus tTA to doxycycline in TETO7-Rluc reporter [4]: completely resistant
